Assay [1] is filed under the species Homo sapiens. Put plainly: Cytotoxicity against human SHG44 at 50 uM after 24 hrs by cell counting kit-8 assay. Type of assay: functional. The essentials: (§1)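 SHG-44 glioblastoma cells were maintained in DMEM with 10% FBS and penicillin/streptomycin at 37 °C under 5% CO2. They were seeded at 5000/well in DMEM with 1% FBS and grown overnight, then exposed for 24 h to compound (0.1–100 μM) or 0.1% DMSO vehicle. CCK-8 was added for 2 h at 37 °C and A450 read. Results were from triplicates, expressed as % of vehicle.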

Assay [2] can be described thus: Growth inhibition of human SHG44 at 10 uM after 24 hrs by cell counting kit-8 assay. Conditions: SHG-44, 24 h, read-out: GI. Type of assay: functional. In a few lines:
as §1
On the technique in general: Tetrazolium dyes change colour on reduction, which living cells bring about.

A short description of assay [3]: Antiproliferative activity against human SHG44 cells after 24 hrs by cell counting kit-8 assay. Conditions: SHG-44, 24 h. It is filed as functional, cell-based. The essentials:
as §1

Assay [4] concerns SHG44. Put plainly: Antiproliferative activity against human SHG44 cells at 0.1 to 100 uM after 24 hrs by cell counting kit-8 assay. Type of assay: functional, cell-based. The essentials:
as §1

Calls of active or inactive are those of the source. The rule behind the calls is not given here.

Our source for the Activity, inhibition of growth and IC50 values is ChEMBL document CHEMBL1833911, “Diastereoselective synthesis and bioactivity of long-chain anti-2-amino-3-alkanols” (Eur J Med Chem, 2011).

`CCCCCCCCC[C@H](O)[C@H](N)CO`: the result in assay [1] was Active. Also, in assay [2], the inhibition of growth at 10 µM stood at 60%. Also, the IC50 – broadly, the point on the concentration scale where inhibition reaches its midpoint – in assay [3] was 4.41 µM.

Turning to `CCCCCCCCC[C@H](O)[C@@H](C)N`, the outcome in assay [1] was Active.

Turning to `CCC/C=C\CCCC[C@H](O)[C@@H](C)N`, the result in assay [4] was inactive. In assay [1], the result was Active.

Regarding `CCCCCCCCC[C@@H](O)[C@H](C)N`, the outcome in assay [1] was Active. For the same molecule, in assay [2], the inhibition of growth at 10 µM is 80%. The same molecule came in with a concentration for half-maximal inhibition (IC50) in assay [3] of 7.96 µM.

Regarding `CC(C)CCCCCCC[C@H](O)[C@@H](C)N`, in assay [4], the result was inactive. The result in assay [1] was Active.

On to `CCCCCCCCCCC[C@@H](O)[C@H](C)N` [XETOAMINOL C], for which, in assay [1], the outcome was Active. The inhibition of growth at 10 µM in assay [2] was determined as 100%. In addition, in assay [3], inhibition was half-maximal at 4.5 µM (IC50).
